Assay results reported in ChEMBL document CHEMBL1122171, “Hypobetalipoproteinemic agents. 3. Variation of the polycyclic portion of 4-(1-adamantyloxy)aniline” (1982).

Assays:
Format in all cases: functional
Rattus norvegicus [1] = assay: Hypobetalipoproteinemic activity was determined in diet-induced hypercholesterolemic rats at a dose of 0.18 (mmol/kg)/day (heparin precipitating lipoproteins level was determined)
How it was run: (§1)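 Cholesterol-cholic acid fed rats given each compound at 50 (mg/kg)/day in 0.25% aqueous methylcellulose vehicle. Serum total cholesterol, heparin precipitating lipoproteins (HPL) and HPL/cholesterol ratio measured. Values expressed as T/C, the treated-group mean divided by the control mean. Significance vs control set at p < 0.05. Food intake and weight gain monitored. Active compounds retested for confirmation.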

Rattus norvegicus [2] = assay: Hypobetalipoproteinemic activity was determined in diet-induced hypercholesterolemic rats at a dose of 0.18 (mmol/kg)/day (total cholesterol level was determined); how it was run: as §1
[3] = Ratio of heparin precipitating lipoproteins level to cholesterol level was determined; how it was run: as §1
Rattus norvegicus [4] = assay: Hypobetalipoproteinemic activity was determined in diet-induced hypercholesterolemic rats at a dose of 0.17 (mmol/kg)/day (heparin precipitating lipoproteins level was determined); how it was run: as §1
Rattus norvegicus [5] = assay: Hypobetalipoproteinemic activity was determined in diet-induced hypercholesterolemic rats at a dose of 0.17 (mmol/kg)/day (total cholesterol level was determined); how it was run: as §1
Rattus norvegicus [6] = assay: Hypobetalipoproteinemic activity was determined in diet-induced hypercholesterolemic rats at a dose of 0.19 (mmol/kg)/day (heparin precipitating lipoproteins level was determined); how it was run: as §1
Rattus norvegicus [7] = assay: Hypobetalipoproteinemic activity was determined in diet-induced hypercholesterolemic rats at a dose of 0.19 (mmol/kg)/day (total cholesterol level was determined); how it was run: as §1
Rattus norvegicus [8] = assay: Hypobetalipoproteinemic activity was determined in diet-induced hypercholesterolemic rats at a dose of 0.22 (mmol/kg)/day (heparin precipitating lipoproteins level was determined); how it was run: as §1
Rattus norvegicus [9] = assay: Hypobetalipoproteinemic activity was determined in diet-induced hypercholesterolemic rats at a dose of 0.22 (mmol/kg)/day (total cholesterol level was determined); how it was run: as §1

SMILES	Ratio [3]	T/C (Rattus norvegicus [4])	T/C (Rattus norvegicus [5])	other results
Cl.Nc1ccc(OC23CCCCC2CCCC3)cc1 (stereo in doubt; 17)				T/C (Rattus norvegicus [1]): 1.24; T/C (Rattus norvegicus [2]): 1.38
Nc1ccc(OC23CC4C5CC6CC4C(C2)C(C6)C5C3)cc1	0.62	0.19	0.31	
Cl.Nc1ccc(OC23CCCCC2CCCC3)cc1 (stereo in doubt; 14)				T/C (Rattus norvegicus [1]): 0.89; T/C (Rattus norvegicus [2]): 0.92
CCCCCC(C)(C)Oc1ccc(N)cc1.Cl	0.94			T/C (Rattus norvegicus [6]): 0.96; T/C (Rattus norvegicus [7]): 1.02
CCCC(C)(C)Oc1ccc(N)cc1.Cl	0.92			T/C (Rattus norvegicus [8]): 0.78; T/C (Rattus norvegicus [9]): 0.84
Nc1ccc(OC23CCCCC2CCCC3)cc1 (stereo in doubt; 17)	0.9			
CCCCCCCC(C)(C)Oc1ccc(N)cc1.Cl	0.86	0.84	0.98	
Nc1ccc(OC23CCCCC2CCCC3)cc1 (stereo in doubt; 14)	0.97			
Nc1ccc(OC23CC4CC5C6CC(CC52)CC3C6C4)cc1	0.66	0.35	0.53	
